Laboratory results: ChEMBL document CHEMBL1121548, “Structure-activity relationships of pyrrole amidine antiviral antibiotics. 2. Preparation of mono- and tripyrrole derivatives of congocidine” (1980)

Tests used:
[1] = system: BSC-1; assay: Evaluation of titer of virus progeny produced in untreated infected cells and in cells treated with the compound by plaque assay on BSC-1 cells.; format: functional, Cercopithecidae; set-up: concentration or dose not given beside the values
Summary of the method: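 HSV type 1-infected cell cultures were exposed to drug at the maximal nontoxic concentration. Toxicity means cell death within 2 days of drug incubation at 37 °C; the maximal nontoxic level is the concentration whose twofold increase causes toxicity. Progeny virus titer was determined by plaque assay on BSC-1 cells. Yield is expressed as a percentage of the untreated infected-cell yield (taken as 100%).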

[2] = system: Human alphaherpesvirus 2; assay: Compound were tested for their ability to inhibit HSV replication at their maximal nontoxic concentration; 400 ug/mL of the drug was not toxic; format: functional, organism-based; conditions: herpes simplex virus
[3] = system: Nucleic Acid; assay: In vitro ability to inhibit HSV DNA polymerase activity in vitro using activated calf thymus DNA as atemplate at dose 100 ug/mL; format: nucleic-acid assay; conditions: herpes simplex virus
[4] = system: Nucleic Acid; assay: In vitro ability to inhibit HSV DNA polymerase activity in vitro using activated calf thymus DNA as atemplate at dose 200 ug/mL; format: nucleic-acid assay; conditions: herpes simplex virus
[5] = system: Nucleic Acid; assay: In vitro ability to inhibit HSV DNA polymerase activity in vitro using activated calf thymus DNA as atemplate at dose 25 ug/mL; format: nucleic-acid assay; conditions: herpes simplex virus
[6] = system: Nucleic Acid; assay: In vitro ability to inhibit HSV DNA polymerase activity in vitro using activated calf thymus DNA as atemplate at dose 400 ug/mL; format: nucleic-acid assay; conditions: herpes simplex virus
[7] = system: Nucleic Acid; assay: In vitro ability to inhibit HSV DNA polymerase activity in vitro using activated calf thymus DNA as atemplate at dose 50 ug/mL; format: nucleic-acid assay; conditions: herpes simplex virus
[8] = system: Human alphaherpesvirus 1; assay: Compound were tested for their ability to inhibit HSV replication at their maximal nontoxic concentration; conditions: herpes simplex virus
[9] = system: Human alphaherpesvirus 1; assay: In vitro ability to inhibit synthesis of herpes simplex virus (HSV) DNA in isolated nuclei at dose 50 ug/mL
[10] = system: Human alphaherpesvirus 1; assay: In vitro ability to inhibit synthesis of herpes simplex virus (HSV) DNA in isolated nuclei at dose 25 ug/mL
[11] = system: Human alphaherpesvirus 1; assay: In vitro ability to inhibit synthesis of herpes simplex virus (HSV) DNA in isolated nuclei at dose 100 ug/mL
[12] = system: Human alphaherpesvirus 1; assay: In vitro ability to inhibit synthesis of herpes simplex virus (HSV) DNA in isolated nuclei at dose 400 ug/mL
[13] = system: Human alphaherpesvirus 1; assay: In vitro ability to inhibit synthesis of herpes simplex virus (HSV) DNA in isolated nuclei at dose 200 ug/mL

Compound	Inhibition [1] [%]	Concentration [2] [µg/mL]	inhibition [3] [%]	inhibition [4] [%]	inhibition [5] [%]	inhibition [6] [%]	inhibition [7] [%]	Concentration [8] [µg/mL]	inhibition at 50 µg/mL [9] [%]	inhibition at 25 µg/mL [10] [%]	inhibition at 100 µg/mL [11] [%]	inhibition at 400 µg/mL [12] [%]	inhibition at 200 µg/mL [13] [%]
CC(CC#N)NC(=O)c1cc(NC(=O)c2cc(NC(=O)c3cc(NC(=O)CN=C(N)N)cn3C)cn2C)cn1C.Cl (stereo not drawn)	90.9	> 400											
Cl.Cl.Cn1cc(NC(=O)c2cc(NC(=O)c3cc(NC=O)cn3C)cn2C)cc1C(=O)NCCC(=N)N	99.7		85	98	20	99	62	25	85	79	89	98	95
CC(CC(=N)N)NC(=O)c1cc(NC(=O)c2cc(NC(=O)c3cc(NC(=O)CN=C(N)N)cn3C)cn2C)cn1C.Cl.Cl (stereo not drawn)	99.3		83	96	26	97	59	10	73	56	83	97	91
Cl.Cl.Cn1cc(NC(=O)c2cc(NC(=O)CNC(=N)N)cn2C)cc1C(=O)NCCC(=N)N [CONGOCIDINE]	98.1		78	90	30	93	61	5	67	64	61	88	71
Cl.Cn1cc(NC(=O)c2cc(NC(=O)c3cc(NC(=O)CN=C(N)N)cn3C)cn2C)cc1C(=O)NCCC#N	93.14		68	79	12	91	35	50	68	56		89	87
Cl.Cl.Cn1cc(NC(=O)c2cc(NC(=O)c3cc(NC(=O)CN=C(N)N)cn3C)cn2C)cc1C(=O)NCCC(=N)N	99.7		93	94	25	99	64	25	84	78	92	97	97
Cl.Cl.Cn1cc(NC(=O)c2cc(NC(=O)c3cc(NC(=O)CN=C(N)N)cn3C)cn2C)cc1C(=O)NCC(=N)N	99.7		89	99	39	99	83	100					
